Laboratory results taken from ChEMBL document CHEMBL4359878, “Discovery of 4-piperazinyl-2-aminopyrimidine derivatives as dual inhibitors of JAK2 and FLT3” (Eur J Med Chem, 2019).
pIC50: −log10 of the molar value.

What was measured:
[1] = biological target: Tyrosine-protein kinase JAK2 (Homo sapiens, UniProt O60674); assay: Inhibition of N-terminal His-tagged human JAK2 catalytic domain (826 to 1132 resiudes) expressed in baculovirus expression system at 100 nM using FAM-labeled peptide as substrate preincubated for 10 mins followed by substrate addition measured after 1 hr in presence of ATP by mobility shift assay relative to control
How it was run: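 Single-concentration (100 nM) percent inhibition in the mobility-shift JAK2 assay. Enzyme was preincubated with compound for 10 min at room temperature in HEPES pH 7.5/Brij-35 buffer. FAM-peptide and ATP were then added and the reaction run for 1 h at 28 °C before EDTA stop. Inhibition = (max−conversion)/(max−min)×100. Each compound was tested at least twice and the values averaged.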

MV4-11 = assay: Antiproliferative activity against human MV4-11 cells assessed as growth inhibition after 72 hrs by CCK-8 assay; assay type: functional; details: MV4-11, 72 h
How it was run: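 CCK-8 viability readout. Cells were cultured in RPMI 1640 with 10% FBS and 1% penicillin/streptomycin and seeded at 3000 (HEL), 5000 (MV4-11) or 3000 (HL60) cells/well. Increasing compound concentrations were applied for 72 h, then CCK-8 was added for a further 3 h and absorbance read at 450 nm. Inhibition = (1−A_sample/A_control)×100, normalized to DMSO controls. Value is the mean of three independent measurements, obtained by curve fitting.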

HEL [2] = assay: Induction of cell cycle arrest in human HEL cells assessed as accumulation at G2 phase at 0.33 uM after 72 hrs by propidium iodide-staining based flow cytometry (reference value: 15.10%); assay type: functional
How it was run: (§1)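 Subconfluent HEL cells were treated for 72 h at 0.33, 1.0, 3.0 or 9.0 μM, with untreated cells as control. Cultures were pulsed with 10 μM BrdU for 30 min at 37 °C before harvest, then PBS-washed, fixed in 70% ethanol and denatured in 2 M HCl. After neutralization, cells were stained with fluorescein anti-BrdU antibody and propidium iodide. DNA content was measured by flow cytometry with 488 nm excitation.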

HEL [3] = assay: Induction of cell cycle arrest in human HEL cells assessed as accumulation at G2 phase at 1 uM after 72 hrs by propidium iodide-staining based flow cytometry (reference value: 15.10%); assay type: functional; how it was run: as §1
HEL [4] = assay: Induction of cell cycle arrest in human HEL cells assessed as accumulation at G1 phase at 3 uM after 72 hrs by propidium iodide-staining based flow cytometry (reference value: 43.12%); assay type: functional; how it was run: as §1
HEL [5] = assay: Induction of cell cycle arrest in human HEL cells assessed as accumulation at S phase at 9 uM after 72 hrs by propidium iodide-staining based flow cytometry (reference value: 41.47%); assay type: functional; how it was run: as §1
HEL [6] = assay: Induction of cell cycle arrest in human HEL cells assessed as accumulation at G2 phase at 9 uM after 72 hrs by propidium iodide-staining based flow cytometry (reference value: 15.10%); assay type: functional; how it was run: as §1
HEL [7] = assay: Induction of cell cycle arrest in human HEL cells assessed as accumulation of cells at G1/S phase after 72 hrs by propidium iodide-staining based flow cytometry; assay type: functional; how it was run: as §1
HEL [8] = assay: Induction of apoptosis in human HEL cells assessed as viable cells at 0.33 uM after 72 hrs by FITC-annexin V/propidium iodide-double staining based flow cytometry (reference value: 93.77%); assay type: functional; details: read-out: Activity
HEL [9] = assay: Induction of apoptosis in human HEL cells assessed as early apoptotic cells at 0.33 uM after 72 hrs by FITC-annexin V/propidium iodide-double staining based flow cytometry (reference value: 2.23%); assay type: functional
HEL [10] = assay: Induction of apoptosis in human HEL cells assessed as viable cells at 1 uM after 72 hrs by FITC-annexin V/propidium iodide-double staining based flow cytometry (reference value: 93.77%); assay type: functional; details: read-out: Activity
HEL [11] = assay: Induction of apoptosis in human HEL cells assessed as early apoptotic cells at 1 uM after 72 hrs by FITC-annexin V/propidium iodide-double staining based flow cytometry (reference value: 2.23%); assay type: functional
HEL [12] = assay: Induction of apoptosis in human HEL cells assessed as viable cells at 9 uM after 72 hrs by FITC-annexin V/propidium iodide-double staining based flow cytometry (reference value: 93.77%); assay type: functional; details: read-out: Activity
HEL [13] = assay: Induction of apoptosis in human HEL cells assessed as early apoptotic cells at 9 uM after 72 hrs by FITC-annexin V/propidium iodide-double staining based flow cytometry (reference value: 2.23%); assay type: functional
[14] = biological target: T1, Receptor-type tyrosine-protein kinase FLT3 (Homo sapiens, UniProt P36888); assay: Inhibition of N-terminal GST-tagged human FLT3 cytoplasmic domain (564 to 993 residues) expressed in baculovirus expression system musing FAM-labeled peptide as substrate preincubated for 10 mins followed by substrate addition measured after 1 hr in presence of ATP by mobility shift assay
T1 sequence (P36888 whole entry): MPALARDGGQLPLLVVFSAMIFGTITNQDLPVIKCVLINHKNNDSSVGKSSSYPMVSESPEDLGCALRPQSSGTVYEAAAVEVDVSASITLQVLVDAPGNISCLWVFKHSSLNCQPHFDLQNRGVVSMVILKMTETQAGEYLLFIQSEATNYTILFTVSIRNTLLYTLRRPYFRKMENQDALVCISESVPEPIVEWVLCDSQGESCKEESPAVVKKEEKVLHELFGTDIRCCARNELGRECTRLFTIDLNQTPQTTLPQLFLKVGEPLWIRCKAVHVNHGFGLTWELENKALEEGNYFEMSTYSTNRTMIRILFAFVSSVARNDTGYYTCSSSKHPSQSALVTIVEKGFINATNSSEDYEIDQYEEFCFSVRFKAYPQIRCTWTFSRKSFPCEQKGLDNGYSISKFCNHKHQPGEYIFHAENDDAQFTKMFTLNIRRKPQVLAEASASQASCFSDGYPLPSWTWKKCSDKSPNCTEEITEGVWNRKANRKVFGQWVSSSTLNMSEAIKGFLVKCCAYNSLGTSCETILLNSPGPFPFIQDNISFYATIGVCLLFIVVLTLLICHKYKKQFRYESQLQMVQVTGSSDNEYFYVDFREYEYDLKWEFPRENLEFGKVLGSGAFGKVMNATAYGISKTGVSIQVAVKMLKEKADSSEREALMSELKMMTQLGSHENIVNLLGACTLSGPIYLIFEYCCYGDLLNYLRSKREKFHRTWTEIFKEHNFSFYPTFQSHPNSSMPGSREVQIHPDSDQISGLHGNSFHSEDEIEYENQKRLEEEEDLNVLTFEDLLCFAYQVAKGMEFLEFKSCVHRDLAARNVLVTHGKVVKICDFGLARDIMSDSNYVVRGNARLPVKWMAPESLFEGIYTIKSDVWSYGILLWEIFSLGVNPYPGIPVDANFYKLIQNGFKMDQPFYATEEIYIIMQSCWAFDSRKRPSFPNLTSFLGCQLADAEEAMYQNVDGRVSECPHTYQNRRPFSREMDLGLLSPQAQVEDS
How it was run: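 Caliper mobility-shift assay with recombinant kinase in 50 mM HEPES pH 7.5, 0.0015% Brij-35. Compound was diluted from DMSO and preincubated with enzyme for 10 min at room temperature. FAM-labeled peptide plus ATP was then added and the reaction run for 1 h at 28 °C. It was stopped with an EDTA (50 mM) buffer. Conversion gave percent inhibition relative to max/min controls, and IC50 came from a four-parameter Hill fit. Duplicate wells were used.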

Sequence of Tyrosine-protein kinase JAK2 (O60674 whole entry, the tested form may be a part): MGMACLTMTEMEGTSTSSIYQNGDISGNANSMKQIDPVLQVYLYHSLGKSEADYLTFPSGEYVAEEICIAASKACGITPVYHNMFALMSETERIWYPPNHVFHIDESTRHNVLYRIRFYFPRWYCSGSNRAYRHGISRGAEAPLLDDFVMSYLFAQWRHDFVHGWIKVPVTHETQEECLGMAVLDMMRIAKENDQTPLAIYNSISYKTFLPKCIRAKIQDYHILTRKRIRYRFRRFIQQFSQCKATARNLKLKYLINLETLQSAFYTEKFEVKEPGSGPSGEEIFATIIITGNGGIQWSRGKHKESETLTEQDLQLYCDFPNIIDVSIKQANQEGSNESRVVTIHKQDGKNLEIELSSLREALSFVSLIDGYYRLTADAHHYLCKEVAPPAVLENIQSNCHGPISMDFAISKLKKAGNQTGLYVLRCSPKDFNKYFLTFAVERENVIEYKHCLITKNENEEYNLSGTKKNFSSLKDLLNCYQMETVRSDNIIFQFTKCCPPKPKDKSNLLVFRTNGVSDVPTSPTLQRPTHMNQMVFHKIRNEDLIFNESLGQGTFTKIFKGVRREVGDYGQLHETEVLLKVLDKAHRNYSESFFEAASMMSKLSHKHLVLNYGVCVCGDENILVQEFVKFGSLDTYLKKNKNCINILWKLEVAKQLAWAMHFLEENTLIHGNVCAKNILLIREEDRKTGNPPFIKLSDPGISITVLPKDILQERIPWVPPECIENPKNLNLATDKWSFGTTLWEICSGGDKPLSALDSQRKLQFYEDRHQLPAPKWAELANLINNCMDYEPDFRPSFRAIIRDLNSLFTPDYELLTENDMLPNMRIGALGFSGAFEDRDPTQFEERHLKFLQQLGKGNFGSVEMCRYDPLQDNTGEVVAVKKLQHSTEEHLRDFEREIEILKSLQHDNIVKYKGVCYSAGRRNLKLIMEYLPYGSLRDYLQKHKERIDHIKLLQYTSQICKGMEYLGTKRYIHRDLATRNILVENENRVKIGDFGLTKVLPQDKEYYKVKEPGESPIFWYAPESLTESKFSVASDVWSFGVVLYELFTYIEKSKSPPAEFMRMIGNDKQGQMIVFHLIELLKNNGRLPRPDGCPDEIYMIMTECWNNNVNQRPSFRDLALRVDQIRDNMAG

- inhibition [1]: 86.7%
- GI50 (MV4-11): 11 µM
- pIC50 [14]: 7.52
SMILES: CC(=O)c1ccc(NC(=O)N2CCN(c3ccnc(Nc4ccc(N5CCOCC5)cc4)n3)CC2)cc1
- Activity (HEL [2]): 7.31%
- Activity (HEL [3]): 6.97%
- Activity (HEL [4]): 71.85%
- Activity (HEL [5]): 19.26%
- Activity (HEL [6]): 2.07%
- Activity (HEL [7]): Dose-dependent effect
- viability at 0.33 µM (HEL [8]): 88.3%
- Activity (HEL [9]): 4.07%
- viability at 1 µM (HEL [10]): 47.9%
- Activity (HEL [11]): 16.97%
- viability at 9 µM (HEL [12]): 24.3%
- Activity (HEL [13]): 35.53%
